In article PMC2943143 (Biochemical pharmacology, 2010):
Entries after “also recorded” stand apart in the source; their conditions may differ.

Assays:
human pol κ = target: T1, human pol κ (Homo sapiens, UniProt Q9UBT6); experiment: Pol assay, pol κ; type: biochemical; settings: for Ki: pol κ
T1 sequence (Q9UBT6 1-560 limits assumed): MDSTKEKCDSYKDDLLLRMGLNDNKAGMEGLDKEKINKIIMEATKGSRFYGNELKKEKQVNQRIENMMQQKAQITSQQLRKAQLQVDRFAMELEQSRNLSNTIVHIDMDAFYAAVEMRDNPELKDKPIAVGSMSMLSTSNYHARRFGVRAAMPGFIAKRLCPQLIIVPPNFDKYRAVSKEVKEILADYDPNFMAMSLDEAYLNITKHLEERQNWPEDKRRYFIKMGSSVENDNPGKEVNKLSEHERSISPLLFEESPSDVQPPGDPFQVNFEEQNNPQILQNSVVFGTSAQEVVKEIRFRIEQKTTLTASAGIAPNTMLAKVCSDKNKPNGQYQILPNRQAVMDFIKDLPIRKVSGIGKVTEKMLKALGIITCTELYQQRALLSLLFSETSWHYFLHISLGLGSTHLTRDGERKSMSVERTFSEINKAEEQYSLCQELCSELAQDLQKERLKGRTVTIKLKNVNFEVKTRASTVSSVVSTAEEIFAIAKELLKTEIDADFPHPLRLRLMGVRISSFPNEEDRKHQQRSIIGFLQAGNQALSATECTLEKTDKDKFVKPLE
Summary of the method: (§1)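 Test compound was dissolved in DMSO and sonicated 30 s. It was preincubated with enzyme (0.05 unit final) in 50 mM Tris-HCl pH 7.5, 1 mM DTT, 50% glycerol and 0.1 mM EDTA at 0 °C for 10 min. This was added to each enzyme's standard reaction mix with poly(dA)/oligo(dT)18 (A/T = 2/1) template-primer and dTTP substrate, then incubated at 37 °C for 60 min. Activity is given as % of inhibitor-free control.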

rat pol β = rat pol β (Rattus norvegicus, UniProt P06766); experiment: Pol assay, rat pol β; type: biochemical; settings: for Ki: pol β, Dixon plot
Summary of the method: as §1

calf thymus TdT = calf thymus TdT (Bos taurus, UniProt P06526); experiment: Pol assay, calf TdT; type: biochemical; settings: 100 and 1,000 nM PGG, Fig. 1C
Summary of the method: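 TdT was assayed with oligo(dT)18 (3′-OH) primer and dTTP substrate. Test compound in sonicated DMSO was preincubated with 0.05 unit enzyme in 50 mM Tris-HCl pH 7.5, 1 mM DTT, 50% glycerol and 0.1 mM EDTA at 0 °C for 10 min. Reaction ran at 37 °C for 60 min. Remaining activity is expressed relative to no-inhibitor control.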

[1] = tested on: rat liver microsomal 5 α-reductase; settings: cited from earlier work
HIV integrase = settings: read-out: IC50, HIV integrase; cited from earlier work
[2] = tested on: mouse Lewis lung cancer allografts; settings: dose-dependent in the range of 4 and 20 mg/kg, syngenic mice; cited from earlier work
human PCa PC-3 cells = settings: i.p. injection, every other day, 25 mg/kg, nude mice; cited from earlier work
[3] = unchanged at 30, 60 and 90 nM PGG

Chain of calf thymus TdT (P06526 whole entry): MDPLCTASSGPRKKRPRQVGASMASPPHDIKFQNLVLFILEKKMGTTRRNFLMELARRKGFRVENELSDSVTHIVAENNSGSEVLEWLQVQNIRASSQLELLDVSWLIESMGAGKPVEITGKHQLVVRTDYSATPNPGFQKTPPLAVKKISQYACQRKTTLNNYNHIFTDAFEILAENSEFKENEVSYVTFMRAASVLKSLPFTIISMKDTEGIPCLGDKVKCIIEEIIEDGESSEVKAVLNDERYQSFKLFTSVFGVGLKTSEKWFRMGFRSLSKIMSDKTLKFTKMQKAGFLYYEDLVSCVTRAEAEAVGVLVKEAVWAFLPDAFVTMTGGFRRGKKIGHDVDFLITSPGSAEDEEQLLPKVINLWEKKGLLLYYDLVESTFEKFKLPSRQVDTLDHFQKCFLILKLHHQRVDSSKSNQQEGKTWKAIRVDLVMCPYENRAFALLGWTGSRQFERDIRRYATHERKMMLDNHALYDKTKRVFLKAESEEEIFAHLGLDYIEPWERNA

## O=C(OC[C@H]1O[C@@H](OC(=O)c2cc(O)c(O)c(O)c2)[C@H](OC(=O)c2cc(O)c(O)c(O)c2)[C@@H](OC(=O)c2cc(O)c(O)c(O)c2)[C@@H]1OC(=O)c1cc(O)c(O)c(O)c1)c1cc(O)c(O)c(O)c1 [PGG, 1,2,3,4,6-penta-O-galloyl-β-D-glucose]
Human pol κ
  IC50: 30 nM
  Mode of Inhibition, pol κ, DNA template-primer: Non-competitive for DNA template-primer
  Mode of Inhibition, pol κ, dNTP: Non-competitive for dNTP
Human pol κ; 100 and 1,000 nM PGG, Fig. 1C
  effect on pol κ activity: significantly inhibit
Human pol κ; with respect to DNA template-primer
  Ki: 9.3 nM
Human pol κ; with respect to dNTP
  Ki: 15.1 nM
Human pol κ; PGG 10 and 100 nM, supplemental Table S1
  effect of 0.05% NP-40 on the inhibitory effect on pol κ: not reversed
Human pol κ; poly(rC) 50 μM, BSA 200 μg/ml
  effect of poly(rC) or BSA on the inhibitory effect on pol κ: neither poly(rC) nor BSA influenced
Rat pol β; IC50, pol β, poly(dA)/oligo(dT)18 and dTTP, 0.05 unit enzyme
  IC50: 108 to 160 nM
Rat pol β; for the DNA template-primer
  Ki: 20.1 nM
Rat pol β; for the dNTP substrate
  Ki: 23.8 nM
Rat pol β; PGG 100 nM and 200 nM, supplemental Table S1
  effect of 0.05% NP-40 on the inhibitory effect on pol β: not reversed
Rat pol β; double reciprocal plots
  Mode of Inhibition, pol β, DNA template-primer: competitively; also recorded: Competitive for DNA template-primer
  Mode of Inhibition, pol β, dNTP: competitively; also recorded: Competitive for dNTP
Rat pol β; poly(rC) 50 μM, BSA 200 μg/ml
  effect of poly(rC) or BSA on the inhibitory effect on pol β: neither poly(rC) nor BSA influenced
Rat pol β; [3]
  apparent Vmax of pol β, DNA template-primer: 111 pmol/h
  apparent Vmax of pol β, dNTP substrate: 62.5 pmol/h
Calf thymus TdT
  effect on TdT activity: not affected; also recorded: not sensitive
[1]
  Mode of Inhibition, 5-alpha-Reductase, NADPH: competitive inhibitor; also recorded: Competitive for NADPH
  Mode of Inhibition, 5-alpha-Reductase, testosterone: non-competitive inhibitor; also recorded: Non-competitive for testosterone
[1]; read-out: IC50, 5-alpha-Reductase
  IC50: 7800 nM
[1]; read-out: Ki, 5-alpha-Reductase, NADPH, competitive for NADPH
  Ki: 480 nM
HIV integrase
  IC50: 13700 nM
[2]
  in vivo growth of Lewis lung cancer allografts: suppresses
Human PCa PC-3 cells
  growth of PC-3 cells inoculated into the tibia: positive inhibitory efficacy
